The term inhibition denotes the share of the control response that was lost under treatment. Higher therefore signals a strong effect. What is called IC50 is the concentration at which inhibition is half-maximal. For orientation: ED50 means the dose that gives a 50% effect, or the effect in half of the subjects. Low readings indicate an effect at a small dose, high ones a need for a large dose. Usually Inhibition stands for the share of the control response that was lost under treatment. A high value points to a response far below the control.

The source made the active and inactive calls. The rule behind the calls is not given here.

These results are taken from ChEMBL document CHEMBL1124002, “Antiallergy agents. 1. Substituted 1,8-naphthyridin-2(1H)-ones as inhibitors of SRS-A release” (J Med Chem, 1988).

In assay [1] the test system is Cavia porcellus. Put plainly: Percent inhibition of bronchospasm in vivo at a dose of 12.5 mg/kg in guinea pig. The class given is functional. The following applies: Bronchiole. In outline: (§1)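 Guinea pigs were sensitized with ovalbumin and used 3-4 weeks later. They were fasted and anesthetized with dialurethane ip. Compounds were given orally 2 h before challenge. Propranolol 1 mg/kg, indomethacin 5 mg/kg and mepyramine 2 mg/kg were given iv 15 min before a 0.5 min aerosol of 0.5% ovalbumin through the tracheal cannula. The rise in inflation pressure measured bronchoconstriction. Results are % inhibition, 4-5 animals per group.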

For assay [2], the species on record is Cavia porcellus. The assay can be described thus: Percent inhibition of SRS-A release in vitro at a dose of 10 uM in guinea pig. The class given is functional. In outline: (§2)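 Male Hartley guinea pigs were sensitized with ovalbumin (5 mg ip + 5 mg sc on day 1, 5 mg ip on day 4). About 400 mg chopped lung was preincubated with compound for 12 min at 37 °C in Tyrode's with 10 mM cysteine, then challenged with 20 μg/mL ovalbumin (final) for 0.25 h. SRS-A in ethanol-extracted supernatant was bioassayed on mepyramine-treated ileum against a rat SRS-A standard. Results are % inhibition versus vehicle, from 3-4 lungs.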

The subject of assay [3] is Cavia porcellus. The assay can be described thus: Percent inhibition of bronchospasm, when administered orally at a dose of 160 mg/kg to guinea pig. As to conditions: Bronchiole, route oral. The class given is functional. In outline:
(§3)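 Male Hartley guinea pigs were sensitized with ovalbumin (5 mg ip plus 5 mg sc on day 1, 5 mg ip on day 4) and used 3-4 weeks later, fasted overnight and given dialurethane ip. They were dosed orally 2 h before challenge and given iv propranolol 1 mg/kg, indomethacin 5 mg/kg and mepyramine 2 mg/kg. Fifteen minutes later, 0.5% ovalbumin aerosol was delivered for 0.5 min via tracheal cannula. Read-out was increased inflation pressure, as mean % inhibition from 4-5 animals.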

For assay [4], the system named is Cavia porcellus. Put plainly: Percent inhibition of bronchospasm, when administered orally at a dose of 18 mg/kg in guinea pig. The class given is functional. The following applies: Bronchiole, route oral. The essentials: as §3
Assay [5] concerns Cavia porcellus. Put plainly: Percent inhibition of bronchospasm, when administered orally at a dose of 53 mg/kg in guinea pig. The class given is functional. The following applies: Bronchiole, route oral. In outline:
as §3

The species named for assay [6] is Cavia porcellus. The assay can be described thus: Inhibitory activity against SRS-A release in guinea pig; 0.01-19 uM. The class given is functional. The essentials: as §2
Assay [7] has as its system Cavia porcellus. The assay can be described thus: Effective oral dose required to inhibit bronchospasm in guinea pig. The class given is functional. The following applies: Bronchiole. The essentials:
as §1

For assay [8], the species on record is Cavia porcellus. The assay can be described thus: Percent inhibition of SRS-A release in vitro at a dose of 3 uM in guinea pig. The class given is functional. The essentials:
as §2

For assay [9], the system named is Cavia porcellus. Put plainly: Percent inhibition of bronchospasm in vivo at a dose of 25 mg/kg in guinea pig. The class given is functional. As to conditions: Bronchiole. In outline: as §1
Assay [10] is filed under the species Cavia porcellus. The assay can be described thus: Inhibitory activity against sulfidopeptide leukotriene release in guinea pig. The class given is functional.
Assay [11] concerns Cavia porcellus. The assay can be described thus: Percent inhibition of bronchospasm when administered at a dose of 1 mg/kg in guinea pig. The following applies: Bronchiole. The class given is functional. In outline: (§4)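 Ovalbumin-sensitized, anesthetized guinea pigs received iv propranolol 1 mg/kg, indomethacin 5 mg/kg and mepyramine 2 mg/kg, then a 0.5 min aerosol challenge with 0.5% ovalbumin 15 min later. The agent was given intravenously. The rise in inflation pressure was scored as % inhibition of bronchospasm.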

Assay [12] has as its system Cavia porcellus. Put plainly: Percent inhibition of bronchospasm when administered at a dose of 5 mg/kg in guinea pig. The class given is functional. The following applies: Bronchiole. The essentials: as §4
Assay [13] relates to Cavia porcellus. Put plainly: Percent inhibition of bronchospasm when administered at a dose of 2.5 mg/kg in guinea pig. The following applies: Bronchiole. The class given is functional. The essentials:
as §4

For assay [14], the species on record is Cavia porcellus. Put plainly: Production of LTD4 in guinea pig lung. The class given is functional. The essentials: (§5)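 Lung fragments pooled from four sensitized guinea pigs were challenged in 0.4 g aliquots with antigen, with 10 μM test agent or DMSO vehicle added 12 min before challenge. Tyrode's held 10 mM cysteine and 10 μM indomethacin. Ethanol extracts were pooled, solvent-partitioned and run on reverse-phase HPLC with UV 280 nm. LTD4 was quantified against an LTC4 standard curve (10-200 pmol) as pmol/g.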

The species named for assay [15] is Cavia porcellus. Put plainly: Inhibitory activity against SRS-A release in guinea pig; 0.7-2 uM. The class given is functional. The essentials:
as §2

The species entered for assay [16] is Cavia porcellus. Put plainly: Production of SRS-A in guinea pig lung. The class given is functional. The essentials: (§6)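 Antigen-challenged lung fragments from sensitized guinea pigs were treated with 10 μM test agent or DMSO vehicle 12 min before challenge. Tyrode's contained 10 mM cysteine and 10 μM indomethacin. SRS-A in ethanol extracts was bioassayed on guinea pig ileum and given as units/g, mean ± SEM of 4 lungs. A paired t test compared treatment with vehicle.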

The test system of assay [17] is Cavia porcellus. Put plainly: Effective oral dose required to inhibit bronchospasm in guinea pig; 1.3-7.6 mg/kg. The class given is functional. The following applies: Bronchiole. The essentials: as §1
The species entered for assay [18] is Mus musculus. Put plainly: Compound was tested in vitro in cloned murine mast cell (MC-9) for the inhibition of production of leukotriene products at 50 uM concentration; No inhibition. The class given is functional.
Assay [19] is filed under the species Cavia porcellus. The assay can be described thus: Compound was tested for th inhibition of SRS-A production in guinea pig lung. The class given is functional. In outline: as §6
Assay [20] is filed under the species Cavia porcellus. The assay can be described thus: Compound was tested for th inhibition of LTD4 production in guinea pig lung. The class given is functional. In outline:
as §5

For assay [21], the species on record is Rattus norvegicus. The assay can be described thus: Compound was tested in vitro in rat polymorphonuclear leucocyte for the inhibition of production of leukotriene products at 50 uM concentration; No inhibition. The class given is functional.
The subject of assay [22] is Cavia porcellus. The assay can be described thus: Percent inhibition of bronchospasm in vivo at oral dose of 25 mg/kg in guinea pig.
In assay [23] the test system is Cavia porcellus. The assay can be described thus: Percent inhibition of bronchospasm in vivo for a dose of 5 mg/kg in guinea pig. The class given is functional. The following applies: Bronchiole, read-out: Inhibition. The essentials:
as §4

Assay [24] relates to Cavia porcellus. Put plainly: Percent inhibition of bronchospasm administered intravenously at a dose of 5 mg/kg in guinea pig. The class given is functional. As to conditions: Bronchiole, route intravenous. In outline:
as §4

Assay [25] is filed under the species Cavia porcellus. The assay can be described thus: Inhibitory activity against SRS-A release in guinea pig; 0.05-14 uM. The class given is functional. In outline: as §2
For assay [26], the system named is Cavia porcellus. The assay can be described thus: Effective oral dose required to inhibit bronchospasm in guinea pig; 0.9-12.8 mg/kg. The class given is functional. The following applies: Bronchiole. The essentials: as §1

`O=c1c(-c2ccccn2)c(O)c2cccnc2n1-c1ccccc1` displayed an inhibition in vivo at 12.5 mg/kg in [1] of 42%. Further, in assay [2], 10 µM produced 84% inhibition.
`Cn1c(=O)c2[nH]cnc2n(C)c1=O` [AMINOPHYLLINE] came in with an inhibition in vivo at 160 mg/kg in assay [3] of 81%. The same molecule returned an inhibition in vivo at 18 mg/kg in assay [4] of 21%. Besides, in assay [5], the inhibition in vivo at 53 mg/kg amounted to 55%.
For the molecule `CCCCc1c(OC(C)=O)c2cccnc2n(-c2ccc(F)cc2)c1=O`, the inhibition in vivo at 12.5 mg/kg in assay [1] came out at 34%. Besides, the inhibition at 10 µM in [2] turned out to be 77%.
On to `CCCCc1c([O-])c2cccnc2n(-c2ccccc2)c1=O.[Na+]`, for which, in assay [6], the IC50 worked out at 240 nM. In assay [7], the ED50 was 14 mg/kg. In [1], this molecule registered an inhibition in vivo at 12.5 mg/kg of 68%. Besides, the inhibition at 10 µM in assay [2] was 56%.
In assay [8], `C=CCc1c(OC(C)=O)c2cccnc2n(-c2ccc(OCc3ccccc3)cc2)c1=O` came in with an inhibition at 3 µM of 23%.
Turning to `CCCCc1c(OCCN(C)C)c2cccnc2n(-c2ccccc2)c1=O`, in assay [9], the inhibition in vivo at 25 mg/kg came out at 84%. The inhibition in vivo at 12.5 mg/kg in assay [1] came to 13%. In [2], this molecule had an inhibition at 10 µM of 0%.
For `CCCCc1c(O)c2cccnc2n(-c2ccc(F)cc2)c1=O`, the inhibition in vivo at 12.5 mg/kg in [1] came to 0%. This molecule also had an inhibition at 10 µM in assay [2] of 95%.
In the case of `C=CCc1c(OC(C)=O)c2cccnc2n(-c2cccc(Cl)c2)c1=O`, in assay [10], the IC50 is around 1000 nM. For the same molecule, in assay [7], it took a dose of 0.4 mg/kg to reach the 50% effect level (ED50). In assay [2], this molecule registered an inhibition at 10 µM of 60%.
Regarding `C=CCc1c(OC(C)=O)c2cccnc2n(-c2cccc(OC)c2)c1=O`, the inhibition in vivo at 12.5 mg/kg in [1] amounted to 32%. This molecule also came in with an inhibition at 10 µM in assay [2] of 84%.
With `CCCCc1c(O)c2cccnc2n(-c2ccc(O)c(C(=O)OCC)c2)c1=O`, the inhibition in vivo at 12.5 mg/kg in assay [1] is 0%. In [2], this molecule registered an inhibition at 10 µM of 65%.
The molecule `CCCc1c(OCC(O)COc2ccc3c(=O)cc(C(=O)O)oc3c2CCC)ccc(C(C)=O)c1O` (centres undefined) [FPL-55712] displayed an inhibition in vivo at 1 mg/kg in [11] of 32%. For the same molecule, in assay [12], the inhibition in vivo at 5 mg/kg was found to be 68%. For the same molecule, the inhibition in vivo at 2.5 mg/kg in [13] is 57%.
In the case of `C=CCc1c(OC(C)=O)c2cccnc2n(-c2ccccc2)c1=O`, the LTD4 production at 10 µM in assay [14] is 25 pmol/g. Besides, the concentration for half-maximal inhibition (IC50) in assay [15] amounted to 1100 nM. The SRS-A release at 10 µM in assay [16] came to 9.3 units/g. The same molecule returned an inhibition in vivo at 12.5 mg/kg in assay [1] of 84%. The molecule also had an inhibition at 10 µM in [2] of 73%. Moreover, the 50% effect level in [17] (ED50) was put at a dose of 2.9 mg/kg. Besides, the outcome in [18] and in [21] was inactive. Besides, the Inhibition in assay [19] is 69%; in assay [20], 70%.
Take `C=CCc1c(O)c2cccnc2n(-c2ccccc2)c1=O`: the Inhibition in assay [22] was determined as 85%. The molecule further came in with an inhibition at 10 µM in [2] of 81%.
As for `CCCc1c2c(c(O)c3c(=O)cc(C(=O)O)oc13)CCCC2` [PROXICROMIL], the inhibition in vivo at 5 mg/kg in assay [23] and in assay [24] was 0% in each case.
As for `C=CCc1c(O)c2cccnc2n(-c2ccccc2OC)c1=O`, the inhibition in vivo at 25 mg/kg in assay [9] came to 90%. Moreover, the inhibition at 10 µM in assay [2] stood at 69%. This molecule gave an IC50 in [25] of 980 nM. This molecule also showed an ED50 in assay [26] of 3.7 mg/kg.
`CCc1c(O)c2cccnc2n(-c2ccccc2)c1=O`: the inhibition in vivo at 12.5 mg/kg in assay [1] was determined as 44%. The same molecule yielded an inhibition at 10 µM in assay [2] of 74%.
In assay [1], `O=c1c(CCc2ccccn2)c(O)c2cccnc2n1-c1ccccc1` showed an inhibition in vivo at 12.5 mg/kg of 5%. The molecule further gave an inhibition at 10 µM in assay [2] of 58%.
